Results reported in ChEMBL document CHEMBL3286182, “4-aminoquinolone piperidine amides: noncovalent inhibitors of DprE1 with long residence time and potent antimycobacterial activity” (J Med Chem, 2014).
In brackets after ≈: the same amount, converted by molar mass. Activity calls are given as the source filed them. The calls are words filed in the database; no cut-off is given here.

What was measured:
Cytochrome P450 3A4 = Cytochrome P450 3A4 (Homo sapiens, UniProt P08684); assay: Inhibition of CYP3A4 (unknown origin); type: ADME
Sequence of Cytochrome P450 3A4 (P08684 whole entry, canonical isoform): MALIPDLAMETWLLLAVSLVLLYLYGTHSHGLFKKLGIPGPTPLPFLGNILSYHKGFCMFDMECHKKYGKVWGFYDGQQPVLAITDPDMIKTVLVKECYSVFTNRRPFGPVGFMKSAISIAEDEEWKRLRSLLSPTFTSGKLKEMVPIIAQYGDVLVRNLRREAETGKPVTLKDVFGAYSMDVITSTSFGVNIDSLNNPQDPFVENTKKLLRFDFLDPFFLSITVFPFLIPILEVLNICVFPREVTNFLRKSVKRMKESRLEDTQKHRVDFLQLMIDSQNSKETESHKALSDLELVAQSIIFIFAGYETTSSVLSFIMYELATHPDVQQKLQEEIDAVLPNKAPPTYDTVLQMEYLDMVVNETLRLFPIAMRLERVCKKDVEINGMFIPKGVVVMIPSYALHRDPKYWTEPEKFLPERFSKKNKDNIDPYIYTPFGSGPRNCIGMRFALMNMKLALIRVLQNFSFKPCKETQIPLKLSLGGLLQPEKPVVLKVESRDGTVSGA
Outline: (§1)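 CYP inhibition IC50 measured on isoforms CYP3A4, CYP2D6, CYP2C9, CYP2C19 and CYP1A2.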

[1] = tested on: Mycobacterium tuberculosis; assay: Antimycobacterial activity against Mycobacterium tuberculosis H37Rv infected in human THP1 cells after 7 days; type: functional, organism-based; settings: THP-1
[2] = Permeability of the compound from basolateral to apical side in human Caco2 cells; type: ADME, cell-based; settings: Caco-2, read-out: permeability
[3] = tested on: Mycobacterium tuberculosis; assay: Antimycobacterial activity against Mycobacterium tuberculosis expressing GFP assessed as reduction of bacterial growth rate at 30 uM after 5 to 7 days; type: functional, organism-based
Outline: (§2)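 GFP-expressing Mtb was grown several days in a microfluidic device with 7H9 flow medium. Compound at 30 μM was then flowed in from t = 118 h to t = 284 h, then washed out. Phase and GFP time-lapse images were taken at 1 h intervals to follow growth rate, morphology and lysis of single cells and microcolonies.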

[4] = Permeability of the compound from apical to basolateral side in human Caco2 cells; type: ADME, cell-based; settings: Caco-2, read-out: permeability
[5] = tested on: Mycobacterium tuberculosis; assay: Antimycobacterial activity against Mycobacterium tuberculosis H37Rv under hypoxic condition after 6 days by resazurin assay; type: functional; settings: 144 h
[6] = Inhibition of Mycobacterium smegmatis recombinant DprE1 using farnesylphosphoryl-beta-D-ribofuranose as substrate assessed as conversion of amplex red to resorufin after 30 mins; design: species or system Mycolicibacterium smegmatis
Outline: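 Msm DprE1 (thioredoxin-6His fusion of Msm Rv3790) at 75 nM, preincubated 30 min with 10 μM FAD. Buffer: 50 mM glycylglycine pH 8.5, 200 mM potassium glutamate, 0.002% Brij-35, 2% DMSO, 25 °C. Started with 300 μM farnesylphosphoryl-β-D-ribofuranose, 0.01 mg/mL HRP and 50 μM Amplex Red.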

[7] = Inhibition of Mycobacterium smegmatis DprE1 Y321H mutant using farnesylphosphoryl-beta-D-ribofuranose as substrate assessed as conversion of amplex red to resorufin after 30 mins; design: species or system Mycolicibacterium smegmatis
Outline: (§3)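 Recombinant M. smegmatis DprE1 (thioredoxin-6His fusion), wild type or Y321H, 75 nM. Enzyme was preincubated 30 min in FAD assay mix: 50 mM glycylglycine pH 8.5, 200 mM potassium glutamate, 10 μM FAD, 0.002% Brij-35, 2% DMSO. Reaction was started with 300 μM farnesylphosphoryl-β-D-ribofuranose, 0.01 mg/mL HRP and 50 μM amplex red at 25 °C.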

[8] = tested on: Mycolicibacterium smegmatis; assay: Ratio of IC50 for Mycobacterium smegmatis DprE1 Y321H mutant to IC50 for Mycobacterium smegmatis recombinant wild type DprE1; outline: as §3
Haemophilus influenzae [9] = assay: Antimicrobial activity against Haemophilus influenzae ARC158 at 100 uM; type: functional, organism-based
Outline: (§4)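 Nonmycobacterial panel of Candida albicans, Gram-negative and Gram-positive pathogens.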

[10] = tested on: Mycobacterium tuberculosis; assay: Antimycobacterial activity against Mycobacterium tuberculosis over expressing PimA after 5 days by standard microdilution method; type: functional; settings: 120 h
[11] = tested on: Mycolicibacterium smegmatis; assay: Antimicrobial activity against Mycobacterium smegmatis ATCC 607 at 100 uM; type: functional, organism-based
Escherichia coli [12] = assay: Antimicrobial activity against Escherichia coli ARC524 at 100 uM; type: functional, organism-based; outline: as §4
[13] = Fraction unbound in human plasma at 20 uM after 18 hrs by equilibrium dialysis method; type: ADME, cell-free
[14] = tested on: Mycolicibacterium smegmatis; assay: Binding affinity to Mycobacterium smegmatis recombinant DprE1 assessed as half life
Outline: (§5)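 Progress curves (fluorescence vs time) recorded at several inhibitor concentrations with 75 nM Msm DprE1 in the FAD/HRP/Amplex Red coupled assay, pH 8.5, 25 °C. A single-step reversible slow-binding model was fitted globally, with vs and vi fitted per concentration and koff and Kiapp shared. Half-life and residence time were derived from koff.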

Pseudomonas aeruginosa [15] = assay: Antimicrobial activity against Pseudomonas aeruginosa ARC545 at 100 uM; type: functional, organism-based; outline: as §4
[16] = tested on: Mycolicibacterium smegmatis; assay: Binding affinity to Mycobacterium smegmatis recombinant DprE1 assessed as dissociation constant; outline: as §5
[17] = tested on: Mycobacterium tuberculosis; assay: Antimycobacterial activity against Mycobacterium tuberculosis H37Rv at >MIC after 21 to 28 days; type: functional
Staphylococcus aureus = assay: Antimicrobial activity against Staphylococcus aureus ARC517 at 100 uM; type: functional, organism-based; outline: as §4
Haemophilus influenzae [18] = assay: Antimicrobial activity against Haemophilus influenzae ARC446 at 100 uM; type: functional, organism-based; outline: as §4
[19] = tested on: Mycobacterium tuberculosis; assay: Antimycobacterial activity against Mycobacterium tuberculosis expressing GFP assessed as change bacterial morphology at 30 uM after 5 to 7 days; type: functional, organism-based; outline: as §2
Cytochrome P450 2C9 = Cytochrome P450 2C9 (Homo sapiens, UniProt P11712); assay: Inhibition of CYP2C9 (unknown origin); type: ADME; outline: as §1
Sequence of Cytochrome P450 2C9 (P11712 whole entry): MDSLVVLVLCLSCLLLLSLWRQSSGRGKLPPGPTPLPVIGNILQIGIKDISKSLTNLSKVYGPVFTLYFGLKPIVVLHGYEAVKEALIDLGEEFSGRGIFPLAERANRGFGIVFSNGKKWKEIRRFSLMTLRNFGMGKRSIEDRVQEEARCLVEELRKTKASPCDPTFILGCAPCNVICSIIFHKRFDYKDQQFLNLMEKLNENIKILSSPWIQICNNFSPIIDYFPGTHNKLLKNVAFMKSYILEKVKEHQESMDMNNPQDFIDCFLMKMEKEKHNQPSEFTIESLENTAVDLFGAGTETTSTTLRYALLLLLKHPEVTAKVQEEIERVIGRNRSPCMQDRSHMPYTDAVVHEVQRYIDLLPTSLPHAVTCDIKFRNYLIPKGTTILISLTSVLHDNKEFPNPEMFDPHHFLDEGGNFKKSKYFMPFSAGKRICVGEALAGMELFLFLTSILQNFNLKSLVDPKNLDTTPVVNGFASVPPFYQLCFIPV

Klebsiella pneumoniae = assay: Antimicrobial activity against Klebsiella pneumoniae ARC1865 at 100 uM; type: functional, organism-based; outline: as §4
[20] = tested on: Mycobacterium tuberculosis; assay: Antimycobacterial activity against Mycobacterium tuberculosis H37Rv after 5 days by standard microdilution method; type: functional; settings: 120 h
[21] = tested on: Mycolicibacterium smegmatis; assay: Time dependent inhibition of Mycobacterium smegmatis recombinant DprE1 using farnesylphosphoryl-beta-D-ribofuranose as substrate assessed as conversion of amplex red to resorufin at 4.6 to 3333 nM
Outline: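 Coupled fluorescence assay at 25 °C with 75 nM recombinant Msm DprE1 (wild type or Y321H) in 50 mM glycylglycine pH 8.5, 200 mM potassium glutamate, 10 μM FAD, 0.002% Brij-35, 2% DMSO. Enzyme preincubated 30 min, then started with 300 μM FPR, HRP and 50 μM Amplex Red. Progress curves followed over 0−40 min, with background subtracted.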

Cytochrome P450 1A2 = target: T1, Cytochrome P450 1A2 (Homo sapiens, UniProt P05177); assay: Inhibition of CYP1A2 (unknown origin); type: ADME; outline: as §1
T1 sequence (P05177 whole entry): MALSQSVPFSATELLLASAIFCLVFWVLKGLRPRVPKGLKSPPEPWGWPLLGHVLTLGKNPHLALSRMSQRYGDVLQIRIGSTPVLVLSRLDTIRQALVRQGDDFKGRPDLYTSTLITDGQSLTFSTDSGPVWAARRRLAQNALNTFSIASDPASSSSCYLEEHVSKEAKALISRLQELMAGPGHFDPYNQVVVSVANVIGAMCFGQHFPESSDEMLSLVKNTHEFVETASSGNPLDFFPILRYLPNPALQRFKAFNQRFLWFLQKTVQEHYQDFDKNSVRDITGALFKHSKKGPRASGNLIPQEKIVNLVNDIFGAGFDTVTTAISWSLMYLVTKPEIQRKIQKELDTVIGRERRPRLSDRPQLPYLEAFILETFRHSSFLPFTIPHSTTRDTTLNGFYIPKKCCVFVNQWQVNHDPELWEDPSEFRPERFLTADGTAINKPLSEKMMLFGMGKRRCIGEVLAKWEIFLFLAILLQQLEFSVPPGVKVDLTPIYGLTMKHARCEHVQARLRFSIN

Streptococcus pneumoniae = assay: Antimicrobial activity against Streptococcus pneumoniae ARC548 at 100 uM; type: functional, organism-based; outline: as §4
[22] = tested on: Mycobacterium tuberculosis; assay: Antimycobacterial activity against Mycobacterium tuberculosis over expressing DprE1 after 5 days by standard microdilution method; type: functional; settings: 120 h
[23] = tested on: Mycobacterium tuberculosis; assay: Antimycobacterial activity against Mycobacterium tuberculosis over expressing TopA after 5 days by standard microdilution method; type: functional; settings: 120 h
[24] = tested on: Mycolicibacterium smegmatis; assay: Binding affinity to Mycobacterium smegmatis recombinant DprE1 assessed as residence time; outline: as §5
[25] = tested on: Mycobacterium tuberculosis; assay: Antimycobacterial activity against Mycobacterium tuberculosis expressing GFP assessed as bacterial lysis at 30 uM after 5 to 7 days measured after drug washout; type: functional, organism-based; outline: as §2
[26] = Intrinsic clearance in human liver microsomes at 1 uM up to 30 mins by LC-MS/MS analysis; type: ADME; settings: read-out: CLH
[27] = tested on: Mycobacterium tuberculosis; assay: Antimycobacterial activity against Mycobacterium tuberculosis over expressing InhA after 5 days by standard microdilution method; type: functional; settings: 120 h
Pseudomonas aeruginosa [28] = assay: Antimicrobial activity against Pseudomonas aeruginosa ARC546 at 100 uM; type: functional, organism-based; outline: as §4
Candida albicans = assay: Antimicrobial activity against Candida albicans ARC527 at 100 uM; type: functional, organism-based; outline: as §4
[29] = tested on: Mycolicibacterium smegmatis; assay: Antimicrobial activity against Mycobacterium smegmatis mc2155 at 100 uM; type: functional, organism-based; settings: str. MC2 155
[30] = Octanol-water partition coefficient, log D of the compound by shake-flask method; type: physicochemical
[31] = Solubility of the compound in 0.1 M phosphate buffer at pH 7.4 after 24 hrs by UV and MS analysis; type: physicochemical
[32] = Intrinsic clearance in rat cryopreserved hepatocytes assessed per 10^6 cells at 1 uM up to 120 mins by LC-MS/MS analysis; type: ADME, cell-based, Hepatocyte; settings: read-out: CLH
Cytochrome P450 2D6 = Cytochrome P450 2D6 (Homo sapiens, UniProt P10635); assay: Inhibition of CYP2D6 (unknown origin); type: ADME; outline: as §1
Sequence of Cytochrome P450 2D6 (P10635 whole entry): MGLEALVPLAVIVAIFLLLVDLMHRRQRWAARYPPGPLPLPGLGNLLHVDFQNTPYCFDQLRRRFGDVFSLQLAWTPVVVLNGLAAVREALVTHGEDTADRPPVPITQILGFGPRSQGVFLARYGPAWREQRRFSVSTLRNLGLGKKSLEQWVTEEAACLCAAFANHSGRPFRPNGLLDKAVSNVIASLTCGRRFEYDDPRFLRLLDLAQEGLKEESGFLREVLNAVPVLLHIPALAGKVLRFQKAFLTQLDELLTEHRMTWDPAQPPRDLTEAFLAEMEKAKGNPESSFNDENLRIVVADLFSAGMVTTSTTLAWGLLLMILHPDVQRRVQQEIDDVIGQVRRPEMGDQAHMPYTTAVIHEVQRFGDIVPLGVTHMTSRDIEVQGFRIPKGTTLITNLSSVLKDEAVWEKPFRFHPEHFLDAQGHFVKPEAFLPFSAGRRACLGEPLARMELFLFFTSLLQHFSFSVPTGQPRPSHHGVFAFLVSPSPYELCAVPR

Cytochrome P450 2C19 = Cytochrome P450 2C19 (Homo sapiens, UniProt P33261); assay: Inhibition of CYP2C19 (unknown origin); type: ADME; outline: as §1
Sequence of Cytochrome P450 2C19 (P33261 whole entry): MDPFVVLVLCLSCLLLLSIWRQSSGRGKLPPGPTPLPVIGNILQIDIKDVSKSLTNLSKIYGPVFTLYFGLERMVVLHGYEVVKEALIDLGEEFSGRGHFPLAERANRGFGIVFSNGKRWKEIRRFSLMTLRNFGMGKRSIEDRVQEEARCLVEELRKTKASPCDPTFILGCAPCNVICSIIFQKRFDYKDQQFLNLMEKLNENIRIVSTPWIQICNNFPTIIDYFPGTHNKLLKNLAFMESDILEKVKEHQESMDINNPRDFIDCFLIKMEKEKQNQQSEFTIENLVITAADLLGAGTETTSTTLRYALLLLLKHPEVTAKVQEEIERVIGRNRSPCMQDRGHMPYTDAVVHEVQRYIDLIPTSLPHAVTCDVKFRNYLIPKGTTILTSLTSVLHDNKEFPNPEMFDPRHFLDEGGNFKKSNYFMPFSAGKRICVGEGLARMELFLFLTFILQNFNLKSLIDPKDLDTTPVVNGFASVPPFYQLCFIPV

Escherichia coli [33] = assay: Antimicrobial activity against Escherichia coli ARC523 at 100 uM; type: functional, organism-based; outline: as §4
[34] = Cytotoxicity against human A549 cells after 72 hrs by resazurin based fluorescence assay; type: cell-based; settings: read-out: MIC
Outline: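 Cytotoxicity read as MMIC, the MIC on the A549 cell line.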

SMILES: Cn1ncc(C(=O)N2CCC(Nc3cc(=O)[nH]c4ccc(F)cc34)CC2)c1Cl
- INH (Cytochrome P450 3A4): > 30 µM
- Activity [1]: Active
- Papp B→A [2]: 13 ×10⁻⁶ cm/s
- Activity [3]: Active
- Papp A→B [4]: 0.6 ×10⁻⁶ cm/s
- IC80 [5]: > 100 µM
- IC50 [6]: 0.005 µM
- IC50 [7]: 9.47 µM
- fold change (FC) [8]: 111
- Activity (Haemophilus influenzae [9]): inactive
- MIC [10]: 1.6 µM (≈ 0.646 µg/mL)
- Activity [11]: inactive
- Activity (Escherichia coli [12]): inactive
- fraction unbound at 18 h, 20 µM [13]: 0.4
- T1/2 [14]: 1.38 h
- Activity (Pseudomonas aeruginosa [15]): inactive
- Kdiss [16]: 0.00012 s⁻¹
- MBC [17]: 3.1 µM (≈ 1.25 µg/mL)
- Activity (Staphylococcus aureus): inactive
- Activity (Haemophilus influenzae [18]): inactive
- Activity [19]: Active
- INH (Cytochrome P450 2C9): > 30 µM
- Activity (Klebsiella pneumoniae): inactive
- MIC [20]: 1.56 µM (≈ 0.63 µg/mL)
- inhibition [21]: Active
- INH (Cytochrome P450 1A2): > 30 µM
- Activity (Streptococcus pneumoniae): inactive
- MIC [22]: 100 µM (≈ 40.4 µg/mL)
- MIC [23]: 0.8 µM (≈ 0.323 µg/mL)
- TIME [24]: 1.98 h
- Activity [25]: Active
- microsomal CLint at 1 µM [26]: < 4.8 µL/min/mg
- MIC [27]: 1.6 µM (≈ 0.646 µg/mL)
- Activity (Pseudomonas aeruginosa [28]): inactive
- Activity (Candida albicans): inactive
- Activity [29]: inactive
- logD [30]: 2
- solubility at 24 h [31]: 105 µM (≈ 42.4 µg/mL)
- hepatocyte CLint at 1 µM [32]: 5.6 µL/min/1e6 cells
- INH (Cytochrome P450 2D6): > 30 µM
- INH (Cytochrome P450 2C19): > 30 µM
- Activity (Escherichia coli [33]): inactive
- MCC at 72 h [34]: > 200 µM
